Results on three compounds are retold here after ChEMBL document CHEMBL1933044.

The source made the active and inactive calls. No cut-off for these calls is given here.

Assay [1] concerns Matrix protein 2 (Influenza A virus), P06821 [withheld]. Kind of assay: Inhibition of Influenza A virus (A/Puerto Rico/8/1934(H1N1)) M2 channel S31N mutant expressed in Xenopus oocytes at 100 uM by two-electrode voltage clamp assay. The assay is classed as cell-based. The conditions noted are these: Oocyte. The method, boiled down:
(§1)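 Influenza A/Udorn/72 M2 cDNA, wild type or S31N or V27A mutant made by site-directed mutagenesis, expressed from mRNA microinjected into Xenopus oocytes. Two-electrode voltage clamp recording was done 48–72 h after injection. Compound was applied at pH 5.5 for 2 min once inward current peaked. Residual current was compared with current before application.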

Assay [2] relates to Matrix protein 2 (Influenza A virus), P06821 [V27A]. Kind of assay: Inhibition of Influenza A virus (A/Puerto Rico/8/1934(H1N1)) M2 channel V27A mutant expressed in Xenopus oocytes at 100 uM by two-electrode voltage clamp assay. The class given is cell-based. The conditions noted are these: Oocyte. The method, boiled down: as §1

For `CN(C)C12CC3CC(C)(CC(C1)c1ccccc13)C2`, the inhibition entry in assay [1] and in assay [2] was “inactive” in each case.
For `CC12CC3CC(N)(CC(C1)c1ccccc13)C2`, the inhibition result in assay [1] and in assay [2] was “inactive” in each case.
Regarding `CC12CC3CC(NCc4ccccc4)(CC(C1)c1ccccc13)C2`, the inhibition entry in assay [1] and in assay [2] was “inactive” in each case.
